Reference: ChEMBL document CHEMBL4513216, “Probing the Open Global Health Chemical Diversity Library for Multistage-Active Starting Points for Next-Generation Antimalarials” (ACS Infect Dis, 2020)

experiment: Toxicity liver stage against HepG2, at 10uM; type: cell-based; design: test concentration 10 uM, cell line HepG2-A16-CD81EGFP; settings: human, HepG2-A16-CD81EGFP cells; read-out: INHIBITION
Method in brief: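 Uninfected HepG2-A16-CD81EGFP cells, 3 × 10^3 per well, 1536-well, plated on prespotted compound at 10 μM final, parasite-free screening media added to match infected plates; puromycin 10 μM positive, DMSO 0.5% negative; run in parallel with 48 h PbLuc assay at 37 °C, 5% CO2; viability by CellTiter-Glo luminescence, normalized to controls.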

SMILES | cytotoxicity at 10 µM [%]
CC1CCc2c(c3ccccc3[nH]c2=O)O1 (centres undefined) | -8.41
O=C1N[C@@H]2CCN(C(=O)C3CCCC3)[C@@H]2C(=O)N1c1ccc(F)cc1 | -1.1
CC(=O)OC1CN(c2nc3c(Cl)cccc3s2)C1 | -0.745
CCN(CC)Cc1nc2c(o1)CN(C(=O)c1ccc3ncccc3c1)C2 | 6.01
CC(=O)N1CCO[C@@H]2CN(C(=O)c3ccc4ccccc4c3)CC[C@@H]2C1 | 1.35
COCC1c2nnn(CC3CC3)c2CCN1C(=O)c1cccn1C (centres undefined) | -133
O=C(c1cnccn1)N1CCN2C[C@H](OCC3CC3)C[C@H]2C1 | 2.92
Cc1c(C2CC(=O)Nc3c2cnn3C(C)(C)C)cnn1C (centres undefined) | -2.89
Cc1noc(C)c1-c1nc(NCCN(C)C)ncc1-c1cnccn1 | -9.03
CC(C)COCCC(=O)Nc1cc(-n2nnnc2C2CC2)ccc1F | 7.57
CC(C)c1nsc(N2CCn3c(nnc3-c3ccccc3)C2)n1 | -13.9
CN(C)Cc1ccc(C(N)=O)cc1NC(=O)c1cccc(C#N)c1 | 1.12
COC(=O)c1cccc(S(=O)(=O)NCC(c2ccco2)N2CCCC2)c1 (centres undefined) | -1.74
NC(=O)NC1CCN(Cc2ccc3c(c2)CCC3)CC1 | -3.19
O=C1CN(C(=O)c2cc3ccc(Br)cc3[nH]2)CCN1 | 0.549
O=C(CNC(=O)C1CC1)NCc1ccc(Cl)s1 | -3.12
Cc1cc(C)n(CC2CCCN2CC(=O)Nc2nnc(C)s2)n1 (centres undefined) | 5.29
Cn1c(C(=O)N2CCC(CC(N)=O)CC2)c(Cl)c2ccccc21 | 18.7
CCOC(=O)N1CCN(C(=O)c2cc(-c3ccccc3F)on2)CC1 | 1.14
CC(C)OCCC(=O)Nc1c(-c2ccc(F)cc2)ncn1C | -3.41
Cc1[nH]c(=O)sc1S(=O)(=O)N1CCCC1C(=O)NCc1ccsc1 (centres undefined) | 2.78
Cc1cc(N2CCCCC2Cn2nc(C)cc2C)n2ncnc2n1 (centres undefined) | -1.38

SMILES | cytotoxicity at 10 µM [%]
CC(Sc1n[nH]c(-c2ccc3c(c2)CCC3)n1)C(N)=O (centres undefined) | -0.665
COC(=O)c1ccc(CNC(C)c2ccc(S(C)(=O)=O)cc2)cc1 (centres undefined) | 5.21
CN1CC(C(=O)NCCc2ccc(Br)cc2F)CC1=O (centres undefined) | 2.43
COCC(=O)N1CCC(Nc2ccnc3ccc(Cl)cc23)CC1 | 5.78
CN(CC1CC1)C(=O)Cc1csc(-c2ncccn2)n1 | 4.56
CCN(C)C[C@@H]1CN(Cc2cnc3c(S(C)(=O)=O)cnn3c2)C[C@@H]1CO | -4.99
C[C@@H]1CN(C(=O)CCc2cnn(C)c2)CC[C@@]1(O)C1CCOCC1 | -0.872
CC1(c2ccccc2)CCC(=O)N(CCN2CCCOC2=O)C1 (centres undefined) | -3.99
COCCN1CCN(C(=O)c2ccc(C)cc2F)[C@H]2CS(=O)(=O)C[C@H]21 | -11.4
CCC(CC)n1nc(C)cc1NC(=O)C1CCCO1 (centres undefined) | -0.951
COc1cccc(OCc2cc(C(=O)N3CC(O)C3)n[nH]2)c1 | 2.81
Cc1nc2c(c(=O)n1C)CN(C(=O)C1CCCN(C3CCCC3)C1)C2 (centres undefined) | -8.67
COc1ccc(OC)c(NC(=O)c2cc3c([nH]c2=O)CCCC3=O)c1 | -0.607
Cc1ccc(CCC(=O)N2CCOCC2c2ncon2)c(C)c1 (centres undefined) | -6.76
CCn1nc2c(cc1=O)CN(Cc1nc(-c3cccnc3)no1)CC2 | -5.86
COc1ccccc1CNC(=O)N1CCN(Cc2cc(C)on2)CC1 | -9.07
COCCNC(=O)[C@H]1C[C@@H]2CCN(c3ncccn3)C[C@H]2O1 | -17.1
Fc1ccc(COCC2CCN(Cc3ccccn3)CC2)cc1 | -2.67
Cc1nc(CO[C@@H]2CN(Cc3nccs3)[C@@H]3COC[C@@H]32)cs1 | -3.03
Cc1ccc2c(c1)C(N(C)C)CC21CCN(CCO)CC1 (centres undefined) | 3.62
CN(C)CCN1CCO[C@H]2CN(Cc3cnn(C)c3)C[C@H]21 | 1.82
c1ccc(N2CCC3(CCCN(c4ncccn4)C3)C2)nc1 (centres undefined) | -133
